Values after ≈ are worked out from the molar mass of the structure shown.
What was measured:
Staphylococcus aureus = test: Antibacterial activity against Staphylococcus aureus assessed as growth inhibition after 18 to 22 hrs by broth microdilution method; type: functional
Procedure, shortened: (§1)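 Bacterial isolates subcultured for purity, identified conventionally. Broth microdilution per NCCLS in Mueller-Hinton II broth; plates with growth control (no compound) and medium-only control, incubated 18-22 h at 35 °C. MIC taken as lowest concentration giving complete growth inhibition by unaided eye.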

Staphylococcus warneri = test: Antibacterial activity against Staphylococcus warneri assessed as growth inhibition after 18 to 22 hrs by broth microdilution method; type: functional; procedure, shortened: as §1
[1] = Cytotoxicity against human Hep2 cells assessed as cell survival fraction at 0.5 ug/ml after 24 hrs by trypan blue exclusion assay (reference value: 97 to 98%); type: cell-based; settings: HEp-2 cells, read-out: Survival
Candida parapsilosis = test: Anticandida activity against Candida parapsilosis clinical isolate assessed as growth inhibition after 24 hrs by broth microdilution method; type: functional; settings: Lodderomyces parapsilosis
Procedure, shortened: (§2)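 Clinical Candida isolates subcultured for purity and optimal growth before testing; compounds dissolved in DMSO. Broth microdilution per NCCLS in Sabouraud dextrose broth, serial dilutions, inoculum about 10³/mL, with growth control and medium-only control; 24 h incubation at 37 °C. MIC is the lowest concentration giving complete visible inhibition.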

[2] = Cytotoxicity against human Hep2 cells assessed as cell survival fraction at 10 ug/ml after 24 hrs by trypan blue exclusion assay (reference value: 97 to 98%); type: cell-based; settings: HEp-2 cells, read-out: Survival
Escherichia coli = test: Antibacterial activity against Escherichia coli assessed as growth inhibition after 18 to 22 hrs by broth microdilution method; type: functional; procedure, shortened: as §1
Pichia kudriavzevii = test: Anticandida activity against Candida krusei clinical isolate assessed as growth inhibition after 24 hrs by broth microdilution method; type: functional; procedure, shortened: as §2
[Candida] sake = Anticandida activity against Candida sake clinical isolate assessed as growth inhibition after 24 hrs by broth microdilution method; type: functional; settings: Fermentozyma sake; procedure, shortened: as §2
[3] = Cytotoxicity against human Hep2 cells assessed as cell survival fraction at 0.05 ug/ml after 24 hrs by trypan blue exclusion assay (reference value: 97 to 98%); type: cell-based; settings: HEp-2 cells, read-out: Survival
Candida albicans = test: Anticandida activity against Candida albicans clinical isolate assessed as growth inhibition after 24 hrs by broth microdilution method; type: functional; procedure, shortened: as §2
[4] = Cytotoxicity against human Hep2 cells assessed as cell survival fraction at 5 ug/ml after 24 hrs by trypan blue exclusion assay (reference value: 97 to 98%); type: cell-based; settings: HEp-2 cells, read-out: Survival
Enterococcus faecalis = test: Antibacterial activity against […] assessed as growth inhibition after 18 to 22 hrs by broth microdilution method; type: functional; procedure, shortened: as §1
[5] = Cytotoxicity against human Hep2 cells assessed as cell survival fraction at 100 ug/ml after 24 hrs by trypan blue exclusion assay (reference value: 97 to 98%); type: cell-based; settings: HEp-2 cells, read-out: Survival
Nakaseomyces glabratus = test: Anticandida activity against Candida glabrata clinical isolate assessed as growth inhibition after 24 hrs by broth microdilution method; type: functional; procedure, shortened: as §2
Candida tropicalis = test: Anticandida activity against Candida tropicalis clinical isolate assessed as growth inhibition after 24 hrs by broth microdilution method; type: functional; procedure, shortened: as §2
Klebsiella oxytoca = test: Antibacterial activity against Klebsiella oxytoca assessed as growth inhibition after 18 to 22 hrs by broth microdilution method; type: functional; procedure, shortened: as §1
Enterobacter sp. = test: Antibacterial activity against Enterobacter spp. assessed as growth inhibition after 18 to 22 hrs by broth microdilution method; type: functional; procedure, shortened: as §1
[6] = Cytotoxicity against human Hep2 cells assessed as reduction of cell viability after 24 hrs by trypan blue exclusion assay; type: cell-based; settings: HEp-2 cells
Procedure, shortened: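 Hep2 cells in DMEM with 10% FBS, penicillin-streptomycin, 5% CO₂, 37 °C. Cells at 1 × 10⁵/mL exposed 24 h to seven concentrations (0.005-100 µg/mL), DMSO ≤0.5% final; controls were medium alone, DMSO, and 1 mM sodium nitroprusside. Cells scraped, allowed 30 min recovery, mixed 1:1 with 0.4% trypan blue, counted by hemocytometer by two operators.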

[7] = Cytotoxicity against human Hep2 cells assessed as cell survival fraction at 50 ug/ml after 24 hrs by trypan blue exclusion assay (reference value: 97 to 98%); type: cell-based; settings: HEp-2 cells, read-out: Survival
Proteus mirabilis = test: Antibacterial activity against Proteus mirabilis assessed as growth inhibition after 18 to 22 hrs by broth microdilution method; type: functional; procedure, shortened: as §1
[8] = system: Streptococcus alpha-hemolyticus; test: Antibacterial activity against Streptococcus alpha-hemolyticus assessed as growth inhibition after 18 to 22 hrs by broth microdilution method
[9] = Cytotoxicity against human Hep2 cells assessed as cell survival fraction at 0.005 ug/ml after 24 hrs by trypan blue exclusion assay (reference value: 97 to 98%); type: cell-based; settings: HEp-2 cells, read-out: Survival
HEp-2 [10] = test: Cytotoxicity against human Hep2 cells assessed as appearance of autophagic vacuoles near to mitochondrial proximity in cytoplasm at 5 to 100 ug/ml after 24 hrs by transmission electron microscopic analysis; type: cell-based; settings: hep-2, 24 h
Procedure, shortened: (§3)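 Hep2 cells treated and then examined by transmission electron microscopy, with unexposed cells as controls. Samples stained with 0.1% tannic acid for 30 min and uranyl acetate (5 mg/mL) for 1 h at 25 °C, dehydrated in graded acetone, embedded in Epon-812. Ultrathin sections counterstained with uranyl acetate and lead citrate before viewing.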

HEp-2 [11] = test: Cytotoxicity against human Hep2 cells assessed as mitochondrial swelling at 5 ug/ml after 24 hrs by transmission electron microscopic analysis; type: cell-based; settings: hep-2, 24 h; procedure, shortened: as §3
HEp-2 [12] = test: Cytotoxicity against human Hep2 cells assessed as dilatation of endoplasmic reticulum at 100 ug/ml after 24 hrs by transmission electron microscopic analysis; type: cell-based; settings: hep-2, 24 h; procedure, shortened: as §3
HEp-2 [13] = test: Cytotoxicity against human Hep2 cells assessed as loss of cristae at 5 ug/ml after 24 hrs by transmission electron microscopic analysis; type: cell-based; settings: hep-2, 24 h; procedure, shortened: as §3
HEp-2 [14] = test: Cytotoxicity against human Hep2 cells assessed as cell survival at 100 ug/ml after 24 hrs by transmission electron microscopic analysis; type: cell-based; settings: hep-2, 24 h; procedure, shortened: as §3
HEp-2 [15] = test: Cytotoxicity against human Hep2 cells assessed as appearance of finely granular cytoplasm at 5 ug/ml after 24 hrs by transmission electron microscopic analysis; type: cell-based; settings: hep-2, 24 h; procedure, shortened: as §3
HEp-2 [16] = test: Cytotoxicity against human Hep2 cells assessed as induction of vacuolization in proximity of mitochondria at 5 ug/ml after 24 hrs by transmission electron microscopic analysis; type: cell-based; settings: hep-2, 24 h; procedure, shortened: as §3

SMILES	MIC (Staphylococcus aureus) [µg/mL]	MIC (Staphylococcus warneri) [µg/mL]	viability at 24 h, 0.5 ug/ml [1] [%]	MIC (Candida parapsilosis) [µg/mL]	viability at 24 h, 10 ug/ml [2] [%]	MIC (Escherichia coli) [µg/mL]	MIC (Pichia kudriavzevii) [µg/mL]	MIC ([Candida] sake) [µg/mL]	viability at 24 h, 0.05 ug/ml [3] [%]	MIC (Candida albicans) [µg/mL]	viability at 24 h, 5 ug/ml [4] [%]	MIC (Enterococcus faecalis) [µg/mL]	viability at 24 h, 100 ug/ml [5] [%]	MIC (Nakaseomyces glabratus) [µg/mL]	MIC (Candida tropicalis) [µg/mL]	MIC (Klebsiella oxytoca) [µg/mL]	MIC (Enterobacter sp.) [µg/mL]	CC50 at 24 h [6] [µg/mL]	viability at 24 h, 50 ug/ml [7] [%]	viability at 24 h, 0.005 ug/ml [9] [%]	other results
C/C(=N\Nc1nc(-c2ccc(Cl)cc2Cl)cs1)C1CCCCC1	> 256	> 256	95	2 (≈ 5.43 µM)	88	> 256	2 (≈ 5.43 µM)	2 (≈ 5.43 µM)	96	0.25 (≈ 0.679 µM)	94	> 256	0	2 (≈ 5.43 µM)	2 (≈ 5.43 µM)	> 256	> 256	42 (≈ 114 µM)	0	97.2	MIC (Proteus mirabilis): > 256 µg/mL; MIC [8]: > 256 µg/mL
Clc1ccc(-c2csc(NN=C3CCCCCCC3)n2)c(Cl)c1	> 256	> 256	92.4	8 (≈ 21.7 µM)	87.5	> 256	2 (≈ 5.43 µM)	2 (≈ 5.43 µM)	93	0.5 (≈ 1.36 µM)	90	> 256	0	2 (≈ 5.43 µM)	2 (≈ 5.43 µM)	> 256	> 256	41 (≈ 111 µM)	0	94	MIC (Proteus mirabilis): > 256 µg/mL; MIC [8]: > 256 µg/mL
C=CCC/C(C)=N/Nc1nc(-c2ccc(OC)cc2)cs1	> 256	> 256	83	2 (≈ 6.64 µM)	72.4	> 256	2 (≈ 6.64 µM)	2 (≈ 6.64 µM)	91.2	0.5 (≈ 1.66 µM)	84	> 256	0	0.5 (≈ 1.66 µM)	2 (≈ 6.64 µM)	> 256	> 256	35 (≈ 116 µM)	0	94	MIC (Proteus mirabilis): > 256 µg/mL; MIC [8]: > 256 µg/mL
CCCC/C(CC)=N/Nc1nc(-c2ccc(OC)cc2)cs1	> 256	> 256	84	2 (≈ 6.3 µM)	70.2	> 256	2 (≈ 6.3 µM)	2 (≈ 6.3 µM)	90.2	0.25 (≈ 0.788 µM)	81	> 256	0	0.5 (≈ 1.58 µM)	2 (≈ 6.3 µM)	> 256	> 256	35 (≈ 110 µM)	0	93	MIC (Proteus mirabilis): > 256 µg/mL; MIC [8]: > 256 µg/mL
CCC/C(C)=N/Nc1nc(-c2ccc(C)cc2)cs1	> 256	> 256	91	2 (≈ 7.32 µM)	83.2	> 256	2 (≈ 7.32 µM)	2 (≈ 7.32 µM)	94	0.5 (≈ 1.83 µM)	93	> 256	62	0.5 (≈ 1.83 µM)	2 (≈ 7.32 µM)	> 256	> 256	≥ 100	72.8	97	Activity (HEp-2 [10]): Toxic; MIC (Proteus mirabilis): > 256 µg/mL; MIC [8]: > 256 µg/mL
CCC(CC)=NNc1nc(-c2ccc(C)cc2)cs1	> 256	> 256	86	2 (≈ 7.32 µM)	72.4	> 256	2 (≈ 7.32 µM)	2 (≈ 7.32 µM)	92.2	0.5 (≈ 1.83 µM)	84	> 256	77	0.25 (≈ 0.914 µM)	2 (≈ 7.32 µM)	> 256	> 256	≥ 100	67	94.6	MIC (Proteus mirabilis): > 256 µg/mL; MIC [8]: > 256 µg/mL
CC/C(C)=N/Nc1nc(-c2ccc(OC)cc2)cs1	> 256	> 256	64	2 (≈ 7.26 µM)	64	> 256	2 (≈ 7.26 µM)	2 (≈ 7.26 µM)	71	0.25 (≈ 0.908 µM)	69	> 256	0	2 (≈ 7.26 µM)	2 (≈ 7.26 µM)	> 256	> 256	25 (≈ 90.8 µM)	0	78	Activity (HEp-2 [11]): Toxic; Activity (HEp-2 [12]): Toxic; MIC (Proteus mirabilis): > 256 µg/mL; Activity (HEp-2 [13]): Toxic; MIC [8]: > 256 µg/mL
CCC/C(C)=N/Nc1nc(-c2ccc(OC)cc2)cs1	> 256	> 256	88	2 (≈ 6.91 µM)	75.5	> 256	2 (≈ 6.91 µM)	2 (≈ 6.91 µM)	90	0.25 (≈ 0.864 µM)	83	> 256	0	2 (≈ 6.91 µM)	2 (≈ 6.91 µM)	> 256	> 256	36 (≈ 124 µM)	0	92	MIC (Proteus mirabilis): > 256 µg/mL; MIC [8]: > 256 µg/mL
Clc1ccccc1C(c1ccccc1)(c1ccccc1)n1ccnc1 [CLOTRIMAZOLE]			93.4					4 (≈ 11.6 µM)	93		92.5		0	2 (≈ 5.8 µM)	2 (≈ 5.8 µM)			38 (≈ 110 µM)	0	94.4	Activity (HEp-2 [14]): Toxic; Activity (HEp-2 [15]): Toxic; Activity (HEp-2 [16]): Toxic

Reference: ChEMBL document CHEMBL2401735, “Synthesis and cytotoxicity of novel (thiazol-2-yl)hydrazine derivatives as promising anti-Candida agents” (Eur J Med Chem, 2013)
